This is a sample that favours compounds with a hit; in the whole collection about 0.99% have one here.
SKN-1 inh: suppressors of acrylamide-induced Pgst-4::GFP reporter in worms, primary screen, SKN-1 inhibitor project, whole organism, uHTS, GFP/RFP fluorescence ratio, strain VP596 | AID 624304, 2012 | C. elegans VP596 Pgst-4::GFP/RFP ratio, 24 h | inhibition, % at 21.8 µM | hit rate 0.49% among 360,000;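 active means interference check ratio from 0.5 to 1.5 plus GFP to RFP signal ratio inhibition reaching or exceeding a fixed threshold, cut at about 30% in these data, passing the limit was not always enough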
TLR9-MyD88 inh: inhibitors of TLR9-MyD88 association in cells, primary screen, cell-based, CHO, BLA complementation, fluorescence; Toll-like receptor 9 (Homo sapiens) + Myeloid differentiation primary response protein …; CCF4 FRET ratio; inhibition, % at 4.98 µM; hit rate 0.21% among 340,000; AID 504734, 2011;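 active means inhibition above the mean over all tested compounds plus 3 SD, cut at about 21% in these data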;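 further: 0% = DMSO only wells and 100% = clavulanate BLA inhibitor control wells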
NOD2-RIPK2 inh: NOD2-RIPK2 binding disruptors in cells, primary screen, fluorescence, CHO cells, BLA complementation | Receptor-interacting serine/threonine-protein kinase 2 (Homo sapiens), O43353 | CCF4 ratio | inhibition, % at 4.98 µM | hit rate 0.38% among 360,000 | AID 624267, 2012; in the data active means inhibition above about 21%;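 further: 0% = vehicle only and 100% = reference blocker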
TLR4 MyD88 comp: inhibitors of TLR4-MyD88 association in cells, primary screen, cell-based, HeLa CL3-4, BLA complementation, FRET ratio | AID 861, 2007 | hit rate 0.18% among 200,000 | HeLa CL3-4 TLR4/MyD88 BLA complementation | Toll-like receptor 4 (Homo sapiens) + Myeloid differentiation primary response protein … | inhibition, % at 8.4 µM; in the data active means inhibition above about 25%;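 further: 0% = vehicle and 100% = reference inhibitor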
MT1-MMP act inh: blockers of MT1-MMP proenzyme processing, primary screen, HT1080 RFP-PRO-GFP cells, GFP/RFP fluorescence; GFP/RFP ratio fluorescence, overnight; percent of plate control window, DMSO zero; GFP/RFP ratio change, % at 20 µM; hit rate 0.061% among 360,000; AID 651647, 2012;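 active means GFP/RFP ratio change of at least 30% with cell ATP level not reduced by more than half and red fluorescence within 50% of control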
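Assay system: HT1080 cells carrying an RFP-PRO-GFP reporter | Dosing: Single dose of 20 µM compound, 1% DMSO final | Incubation: Cells overnight before dosing, compound overnight, 37 °C, 5% CO2 | Evaluation: GFP/RFP fluorescence ratio | Control set: DMSO and RFP-L50D-GFP cell wells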
TLR9-MyD88 cf: TLR9-MyD88 association inhibitors, retest, confirmation, cell-based, CHO, BLA complementation, fluorescence, triplicate; shares compounds with TLR9-MyD88 inh; CCF4 FRET ratio; inhibition, % at 4.98 µM; hit rate 51% among 680; AID 540250, 2011;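 active means mean inhibition across three repeats above about 21% taken from the earlier screen, limit read from the data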;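 further: blue over green emission ratio reports constitutive TLR9 MyD88 association via BLA complementation; 0% = DMSO vehicle wells and 100% = clavulanate BLA inhibitor wells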
Target sequence (Q9NR96 whole entry, looked up): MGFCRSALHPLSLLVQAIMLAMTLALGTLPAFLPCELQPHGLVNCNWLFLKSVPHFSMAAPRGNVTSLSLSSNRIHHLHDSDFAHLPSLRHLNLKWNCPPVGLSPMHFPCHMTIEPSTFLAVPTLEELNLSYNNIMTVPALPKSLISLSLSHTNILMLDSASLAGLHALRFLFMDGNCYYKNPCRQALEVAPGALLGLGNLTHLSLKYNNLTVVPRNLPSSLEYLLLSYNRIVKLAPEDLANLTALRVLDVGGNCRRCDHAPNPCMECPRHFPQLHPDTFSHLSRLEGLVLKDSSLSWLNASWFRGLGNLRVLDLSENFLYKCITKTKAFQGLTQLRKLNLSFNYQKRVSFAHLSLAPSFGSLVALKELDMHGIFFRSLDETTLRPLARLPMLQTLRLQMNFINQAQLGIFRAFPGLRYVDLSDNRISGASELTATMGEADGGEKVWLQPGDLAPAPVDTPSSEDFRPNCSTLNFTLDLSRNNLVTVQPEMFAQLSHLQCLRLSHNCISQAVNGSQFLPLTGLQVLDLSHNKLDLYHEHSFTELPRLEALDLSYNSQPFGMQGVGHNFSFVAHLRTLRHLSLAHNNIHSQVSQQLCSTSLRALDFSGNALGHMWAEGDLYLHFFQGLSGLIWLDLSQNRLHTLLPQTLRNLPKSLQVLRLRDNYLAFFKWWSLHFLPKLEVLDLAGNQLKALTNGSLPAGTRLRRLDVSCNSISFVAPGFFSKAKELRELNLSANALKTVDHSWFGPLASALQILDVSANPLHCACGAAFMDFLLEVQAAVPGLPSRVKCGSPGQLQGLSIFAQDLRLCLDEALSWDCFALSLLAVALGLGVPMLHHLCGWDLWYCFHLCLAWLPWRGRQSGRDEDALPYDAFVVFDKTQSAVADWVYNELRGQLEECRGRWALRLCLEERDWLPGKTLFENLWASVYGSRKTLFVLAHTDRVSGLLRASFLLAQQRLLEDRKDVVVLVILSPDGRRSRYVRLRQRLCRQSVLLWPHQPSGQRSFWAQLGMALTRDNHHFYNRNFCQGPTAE
BLA counter-1: beta-lactamase reporter inhibitors in CHO cells, artefact control for TLR9-MyD88 binding inhibitor project, cell-based, fluorescence; shares compounds with TLR9-MyD88 inh; CHO-BLA cells, CCF4 FRET ratio, BLA reporter; inhibition, % at 4.98 µM; hit rate 7% among 680; AID 540251, 2011;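 active means mean inhibition above a 50% cutoff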;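 further: counterscreen of TLR9-MyD88 hits on CMV-driven BLA in CHO-K1 cells; 0% = DMSO alone and 100% = clavulanate blocking BLA; higher means less blue over green ratio so more BLA blockade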
TLR9 CHO cytotox: CHO cell viability loss – luminescence, single concentration, cytotoxicity control for TLR9-MyD88 binding inhibitor project | shares compounds with TLR9-MyD88 inh | TLR9-MyD88 CHO cells cytotoxicity | inhibition, % at 4.98 µM | hit rate 39% among 680 | AID 588336, 2011; in the data active means inhibition above about 11%
NOD2-RIPK2 conf: NOD2-RIPK2 binding disruptors, retest, confirmation, fluorescence, CHO cells, BLA complementation, triplicate; shares compounds with NOD2-RIPK2 inh; CCF4 FRET; inhibition, % at 4.98 µM; hit rate 70% among 1,200; AID 624370, 2012;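 active means mean inhibition across replicates above a set limit taken from the earlier primary screen, cut at about 21% in these data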;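 further: 0% = DMSO-only wells and the high end = clavulanate BLA-blocked wells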
BLA counter-2: hits BLA reporter in NOD2-RIPK2 inhibitor counterscreen | shares compounds with NOD2-RIPK2 inh | CHO BLA reporter, CCF4 FRET ratio | inhibition, % at 4.98 µM | hit rate 57% among 1,200 | AID 624371;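 active means mean inhibition above the low-control mean inhibition plus three low-control SD, cut at about 11% in these data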;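 further: 0% = DMSO only wells and 100% = clavulanate high control wells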
Active calls of the source: *; nt = not tested or not shown.

SMILES	SKN-1 inh	TLR9-MyD88 inh	NOD2-RIPK2 inh	TLR4 MyD88 comp	MT1-MMP act inh	TLR9-MyD88 cf	BLA counter-1	TLR9 CHO cytotox	NOD2-RIPK2 conf	BLA counter-2
Cc1cccc(C)c1NC(=O)C(c1ccc(-c2ccccc2)cc1)n1c(=O)c(-c2ccco2)nc2ccccc21 (stereo not drawn)	2.1	nt	-0.6	nt	-7.8	nt	nt	nt	nt	nt
O=C(NCc1cc(C(F)(F)F)ccc1Cl)c1cccc2c1C(=O)c1ccc(N3CCC(N4CCCCC4)CC3)cc1S2(=O)=O	-0.9	46.9*	61.0*	nt	-27.6	43.0*	52.1*	24.1*	68.7*	67.8*
CC(=O)N(C1=C(Cl)C(=O)c2ccccc2C1=O)C1CCCCC1	3.7	48.5*	53.6*	nt	-180.6	78.3*	22.3	100.4*	92.3*	34.1*
CC1(C)CC(=O)C2=C(C1)NC(SCC(=O)Nc1ccccc1)=C(C#N)C2c1ccco1 (stereo not drawn)	0.3	-1.6	-2.0	2.6	-9.5	nt	nt	nt	nt	nt
Cn1c2ccccc2c(=O)c2ccc(C#Cc3ccc(N)cc3)cc21	9.2	40.7*	54.7*	nt	-13.5	32.0*	37.5	3.1	51.1*	59.8*
COc1ccc(N/C=C\C(=O)c2ccc3ccccc3c2)cc1	19.8	1.0	2.5	nt	2.5	nt	nt	nt	nt	nt
Cc1ccc(CS(=O)(=O)c2ncc(Cl)c(C(=O)Nc3ccc(OC(F)F)cc3)n2)cc1	-1.6	36.0*	93.9*	nt	-4.8	23.9*	15.5	94.9*	80.3*	21.3*
OCCCc1nc2n(n1)C(c1ccccc1)C=C(c1ccc(F)cc1)N2 (stereo not drawn)	4.9	39.2*	51.1*	5.0	-21.8	21.4*	23.5	2.8	39.9*	45.0*
Nc1cccc2c1C(=O)N(CCOc1ccccc1F)C2=O	10.3	27.0*	32.6*	nt	-4.4	16.8	21.6	-3.5	37.5*	48.5*
Oc1ccc(/C=C/c2ccc3cccc(O)c3n2)cc1Br	15.2	26.5*	26.5*	nt	-43.2	9.9	13.6	1.8	39.3*	46.7*
CCCC(=O)OCCNc1cc(Sc2nc3ccccc3[nH]2)c2nonc2c1[N+](=O)[O-]	-0.4	32.2*	74.8*	22.4	3.1	67.7*	11.4	97.8*	91.5*	43.4*
O=C(OCC(=O)N1CCN(c2ccccc2)CC1)c1cc(Br)ccc1Cl	22.8	-0.8	-20.2	nt	5.8	nt	nt	nt	nt	nt
CN(C)c1ccc(/C=C/c2nc3ccccc3c(=O)n2-c2ccc(C(=O)O)cc2)cc1	-26.6	39.8*	34.3*	nt	-49.2	25.5*	27.0	1.1	60.0*	65.4*
O=C(NC1CCCCC1)C(c1ccccc1)n1c(=O)c(-c2ccco2)nc2ccccc21 (stereo not drawn)	-1.6	nt	-8.8	nt	-11.0	nt	nt	nt	nt	nt
CCCCn1nnnc1C(c1cc2ccccc2o1)N(C)Cc1ccc(Cl)cc1 (stereo not drawn)	9.2	nt	-12.2	nt	-8.3	nt	nt	nt	nt	nt
O=C(CCc1ccccc1)c1ccc2c(c1)OCCCO2	-23.4	-10.1	-1.8	4.0	-1.3	nt	nt	nt	nt	nt
COc1cc(C2CC(c3c(C)cc(C)[nH]c3=O)=NN2c2ccccc2F)cc(OC)c1OC (stereo not drawn)	7.2	22.9*	40.9*	nt	-3.5	16.6	18.4	4.1	34.9*	46.9*
CCC1CCCCN1S(=O)(=O)c1ccc(NC(=O)c2nc(S(C)(=O)=O)ncc2Cl)cc1 (stereo not drawn)	-29.6	52.7*	96.3*	nt	-2.8	47.1*	31.0	98.4*	94.4*	48.5*
O=C(c1c(F)cccc1F)N1CCCc2ccccc21	10.5	-3.5	12.0	nt	1.3	nt	nt	nt	nt	nt
CC(=O)Nc1cccc(-c2ccnc3c2CC(C)(C(=O)Nc2ccc(C(C)C)cc2)O3)c1 (stereo not drawn)	-3.6	nt	-3.2	nt	5.5	nt	nt	nt	nt	nt
CCOC(=O)c1ccc(NC(=O)Nc2ccc(Cl)cn2)cc1	5.6	0.0	-7.5	-5.9	1.9	nt	nt	nt	nt	nt
N#C/C(=C/c1ccc(N2CCCCCC2)o1)c1ccc(Cl)cc1	3.2	24.2*	38.6*	20.5	-69.3	8.9	9.1	84.4*	27.6*	14.2*
CCCCNc1c(-c2ccc(OC)c(SC3CCCCC3)c2)nc2cc(C)ccn12	4.0	3.2	7.5	nt	16.9	nt	nt	nt	nt	nt
CCOc1ccc(C2C=C(c3ccc(C)cc3)Nc3ncnn32)cc1 (stereo not drawn)	nt	nt	nt	12.8	nt	nt	nt	nt	nt	nt
CS(=O)(=O)c1ncc(Cl)c(C(=O)Nc2ccc3ccccc3c2)n1	3.4	45.4*	79.5*	14.8	-2.6	50.9*	31.2	98.7*	71.8*	41.0*
SMILES	SKN-1 inh	TLR9-MyD88 inh	NOD2-RIPK2 inh	TLR4 MyD88 comp	MT1-MMP act inh	TLR9-MyD88 cf	BLA counter-1	TLR9 CHO cytotox	NOD2-RIPK2 conf	BLA counter-2
COc1cc(C(=O)Nc2cccc(NC(=O)c3cccs3)c2)cc(OC)c1OC	-4.3	-0.4	-49.4	nt	4.3	nt	nt	nt	nt	nt
Cc1ccc(C2C(C#N)=C(N)Oc3cc(N)ccc32)cc1 (stereo not drawn)	3.3	2.3	-0.6	nt	3.4	nt	nt	nt	nt	nt
CC1CCN(C(=O)CCNS(=O)(=O)c2ccc3c(c2)c(=O)n(C)c(=O)n3C)CC1	-8.6	-7.3	-3.8	nt	2.9	nt	nt	nt	nt	nt
COc1ccc(C(=O)/C=C/C(=O)N(CC(=O)NC2CCCCC2)CC2CCCO2)c(O)c1 (stereo not drawn)	4.5	25.7*	86.8*	22.5	-3.6	33.8*	20.2	97.2*	92.7*	22.4*
COc1ccc(C(=O)/C=C/C(=O)N(CC(=O)NC2CCCCC2)Cc2ccccc2)c(O)c1	6.5	-1.7	7.0	18.9	-3.6	nt	nt	nt	nt	nt
CCN(CC)CCCNC(=O)Cn1cnc2sc(C)c(S(=O)(=O)N3CCC(C)CC3)c2c1=O	0.6	-5.6	-9.4	nt	-2.9	nt	nt	nt	nt	nt
Cc1ccsc1CN(C)CC(=O)N(C)CC(=O)Nc1c(Cl)cccc1Cl	1.3	-6.6	-3.4	nt	-0.4	nt	nt	nt	nt	nt
CC(NCc1ccc(S(N)(=O)=O)cc1)C(=O)N1c2ccccc2CC1C (stereo not drawn)	-13.9	-1.1	1.0	nt	0.8	nt	nt	nt	nt	nt

Screening data: PubChem BioAssay, several laboratories
